Columns and labels:
[1] = Cytotoxicity against human RD cells by MTS assay; type: toxicity, cell-based
Summary of the method: (§1)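 Treated, uninfected RD or HeLa cells are run alongside the matching enterovirus CPE assays, with viability read by MTS. CC50 is the concentration giving a 50% adverse effect on host cells.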

[2] = Selectivity index, ratio of CC50 for human RD cells to EC50 for antiviral activity against human Enterovirus 71; type: toxicity; conditions: read-out: Ratio CC50/EC50
Summary of the method: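 SI is calculated as CC50 on uninfected RD cells divided by EC50 in the 3-day EV71 BrCr CPE-reduction MTS assay.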

Zika virus = assay: Antiviral activity against ZIKV MR766 infected in african green monkey Vero E6 cells assessed as decline in virus induced cytopathogenicity measured after 5 days by MTS based microscopic analysis; type: functional, organism-based; conditions: MR766, Vero C1008, 120 h
Summary of the method: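 Vero E6 cells (10^4/well) are seeded in MEM with 2% FCS and left to adhere overnight. Cells are then infected with ZIKV MR766 (passaged in C6/36 cells) and given 2-fold serial compound dilutions. After 5 days, CPE is scored by MTS and by microscopy of fixed, stained cells. EC50 is the 50% antiviral effect.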

SARS-CoV-2 = assay: Antiviral activity against SARS-CoV-2 BetaCoV/Belgium/GHB-03021/2020 infected in african green monkey Vero cells assessed as decline in virus induced cytopathogenicity measured after 4 days by argon laser scanning microscopic analysis; type: functional, organism-based; conditions: Severe acute respiratory syndrome coronavirus 2, BetaCoV/Belgium/GHB-03021/2020, Vero, 96 h
Enterovirus A71 = assay: Antiviral activity against human Enterovirus 71 BrCr infected in human RD cells assessed as reduction of virus induced cytopathic effect incubated for 3 days by MTS assay; type: functional, organism-based; conditions: Enterovirus A, 72 h
Summary of the method: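 Confluent RD cells (EMEM, 10% heat-inactivated FBS) are infected with ~100 CCID50 of EV71 BrCr and treated with a compound dilution series. After 3 days at 37 °C, 5% CO2, residual viability is measured by MTS. EC50 is the concentration giving 50% antiviral effect, from at least 2–3 independent experiments.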

[3] = Cytotoxicity against african green monkey Vero E6 cells by MTS assay; type: toxicity, cell-based, Vero C1008; conditions: chlorocebus sabaeus
Summary of the method: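 Cytotoxicity is measured on treated, uninfected Vero E6 cells in parallel with the antiviral assays, using a standard MTS assay. CC50 is the concentration causing a 50% adverse effect on host cells.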

[4] = Cytotoxicity against human HeLa cells by MTS assay; type: toxicity, cell-based; summary of the method: as §1
Coxsackievirus A21 = assay: Antiviral activity against Coxsackievirus 21 infected in human HeLa cells assessed as reduction of virus induced cytopathic effect incubated for 3 days by MTS assay; type: functional, organism-based; conditions: Enterovirus C, 72 h
Summary of the method: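 HeLa cells infected with coxsackievirus A21 (~100 CCID50) and treated with a compound dilution series, as in the EV71 set-up. Incubation was 3 days at 37 °C, 5% CO2, with residual viability quantified by MTS. EC50 is the concentration giving 50% antiviral effect. Values are means of ≥2 independent experiments.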

rhinovirus B14 = assay: Antiviral activity against Human rhinovirus 14 infected in human HeLa cells assessed as reduction of virus induced cytopathic effect incubated for 3 days by MTS assay; type: functional, organism-based; conditions: Rhinovirus B, 72 h
Summary of the method: (§2)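 Same setup as the EV71 assay: confluent monolayers (Vero A for CVB3; HeLa for CVA21, EV68, HRV-A02, HRV-B14) are infected with virus and treated with a compound dilution series. Incubation is 3 days at 37 °C, 5% CO2, and residual viability is read by MTS. EC50 is the 50% effective concentration, mean of at least 2 independent experiments.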

Coxsackievirus B3 = assay: Antiviral activity against Coxsackievirus B3 infected in african green monkey Vero cells assessed as reduction of virus induced cytopathic effect incubated for 3 days by MTS assay; type: functional, organism-based; conditions: Enterovirus B, 72 h; summary of the method: as §2
enterovirus D68 = assay: Antiviral activity against Human enterovirus 68 infected in human HeLa cells assessed as reduction of virus induced cytopathic effect incubated for 3 days by MTS assay; type: functional, organism-based; conditions: Enterovirus D, 72 h; summary of the method: as §2
rhinovirus A2 = assay: Antiviral activity against Human rhinovirus 2 infected in human HeLa cells assessed as reduction of virus induced cytopathic effect incubated for 3 days by MTS assay; type: functional, organism-based; conditions: Rhinovirus A, 72 h; summary of the method: as §2
[5] = Cytotoxicity against african green monkey Vero cells by MTS assay; type: toxicity, cell-based; conditions: chlorocebus sabaeus

CCOC(=O)/C=C/[C@H](C[C@@H]1CCNC1=O)NC(=O)[C@@H](CC(=O)[C@@H](NC(=O)c1cc(C)on1)C(C)C)Cc1ccc(F)cc1
CC50 [1]: > 1 µM | selectivity ratio [2]: > 111

OC[C@H]1O[C@@H](n2cnc3c(NCc4ccc(Cl)cc4)ncnc32)[C@H](O)[C@@H]1O
EC50 (Zika virus): > 100 µM | CC50 [1]: > 100 µM | EC50 (SARS-CoV-2): > 100 µM | EC50 (Enterovirus A71): 0.236 µM | selectivity ratio [2]: > 424 | CC50 [3]: > 100 µM

CSC[C@H]1O[C@@H](n2cnc3c(N4CCc5ccccc54)ncnc32)[C@H](O)[C@@H]1O
EC50 (Zika virus): > 100 µM | CC50 [1]: 64.9 µM | EC50 (SARS-CoV-2): > 100 µM | EC50 (Enterovirus A71): 19 µM | selectivity ratio [2]: 3.4 | CC50 [3]: > 100 µM

C[C@H](NP(=O)(OC[C@H]1O[C@@H](n2cnc3c(NCc4cccc(C(F)(F)F)c4)ncnc32)[C@H](O)[C@@H]1O)Oc1ccccc1)C(=O)OCc1ccccc1 (stereo partly drawn)
CC50 [1]: 9.18 µM | EC50 (SARS-CoV-2): > 100 µM | EC50 (Enterovirus A71): 0.017 µM | selectivity ratio [2]: 542

C[C@H](NP(=O)(OC[C@H]1O[C@@H](n2ccc3c(NCc4cccc(C(F)(F)F)c4)ncnc32)[C@H](O)[C@@H]1O)Oc1ccccc1)C(=O)OCc1ccccc1 (stereo partly drawn)
CC50 [1]: 42.5 µM | EC50 (SARS-CoV-2): > 100 µM | EC50 (Enterovirus A71): 0.6 µM | selectivity ratio [2]: 70.8 | CC50 [3]: > 100 µM

CSC[C@H]1O[C@@H](n2cnc3c(NCc4cccc(C(F)(F)F)c4)ncnc32)[C@H](O)[C@@H]1O
EC50 (Zika virus): > 100 µM | CC50 [1]: > 100 µM | EC50 (SARS-CoV-2): > 100 µM | EC50 (Enterovirus A71): > 20 µM | CC50 [3]: > 100 µM

CSC[C@H]1O[C@@H](n2cnc3c(NCc4ccc(Cl)cc4)ncnc32)[C@H](O)[C@@H]1O
EC50 (Zika virus): > 100 µM | CC50 [1]: > 100 µM | EC50 (SARS-CoV-2): > 100 µM | EC50 (Enterovirus A71): 8.05 µM | selectivity ratio [2]: > 12.1 | CC50 [3]: > 100 µM

OC[C@H]1O[C@@H](n2cnc3c(N4CCc5ccccc54)ncnc32)[C@H](O)[C@@H]1O
EC50 (Zika virus): > 100 µM | CC50 [1]: > 100 µM | EC50 (SARS-CoV-2): > 100 µM | EC50 (Enterovirus A71): > 100 µM | CC50 [3]: > 100 µM

C[C@@]1(O)[C@H](O)[C@@H](CO)O[C@H]1n1ccc2c(N)ncnc21 [BETA-2'-C-METHYL-7-DEAZA-ADENOSINE]
EC50 (Zika virus): 20 µM | CC50 [3]: > 300 µM

CSC[C@H]1O[C@@H](n2cnc3c(NCc4ccccc4Cl)ncnc32)[C@H](O)[C@@H]1O
EC50 (Zika virus): > 100 µM | CC50 [1]: > 100 µM | EC50 (SARS-CoV-2): > 100 µM | EC50 (Enterovirus A71): 2.61 µM | selectivity ratio [2]: > 38.3 | CC50 [3]: > 100 µM

OC[C@H]1O[C@@H](n2cnc3c(NCc4ccccc4Cl)ncnc32)[C@H](O)[C@@H]1O
EC50 (Zika virus): > 100 µM | CC50 [1]: 28.2 µM | EC50 (SARS-CoV-2): > 100 µM | EC50 (Enterovirus A71): 0.117 µM | selectivity ratio [2]: 241 | CC50 [3]: > 100 µM

CC(Nc1ncnc2c1ncn2[C@@H]1O[C@H](CO)[C@@H](O)[C@H]1O)c1ccccc1Cl (stereo partly drawn)
EC50 (Zika virus): > 100 µM | CC50 [1]: > 100 µM | EC50 (SARS-CoV-2): > 100 µM | EC50 (Enterovirus A71): > 100 µM | CC50 [3]: > 100 µM

CSC[C@H]1O[C@@H](n2cnc3c(NC(C)c4ccccc4Cl)ncnc32)[C@H](O)[C@@H]1O (stereo partly drawn)
EC50 (Zika virus): > 100 µM | CC50 [1]: > 100 µM | EC50 (SARS-CoV-2): > 100 µM | EC50 (Enterovirus A71): > 100 µM | CC50 [3]: > 100 µM

OC[C@H]1O[C@@H](n2cnc3c(NCc4cccc(S(F)(F)(F)(F)F)c4)ncnc32)[C@H](O)[C@@H]1O
EC50 (Zika virus): > 100 µM | CC50 [4]: 88.7 µM | CC50 [1]: > 100 µM | EC50 (Coxsackievirus A21): 31.7 µM | EC50 (rhinovirus B14): > 100 µM | EC50 (Coxsackievirus B3): > 100 µM | EC50 (SARS-CoV-2): > 100 µM | EC50 (Enterovirus A71): 0.102 µM | EC50 (enterovirus D68): > 100 µM | selectivity ratio [2]: > 1280 | CC50 [3]: > 100 µM | EC50 (rhinovirus A2): > 100 µM | CC50 [5]: > 100 µM

CSC[C@H]1O[C@@H](n2cnc3c(NCc4cccc(S(F)(F)(F)(F)F)c4)ncnc32)[C@H](O)[C@@H]1O
EC50 (Zika virus): > 100 µM | CC50 [1]: 23.5 µM | EC50 (SARS-CoV-2): > 100 µM | EC50 (Enterovirus A71): 1.85 µM | selectivity ratio [2]: 12.7 | CC50 [3]: 46.4 µM

COC(=O)[C@H](CCSC[C@H]1O[C@@H](n2cnc3c(NCc4cccc(Cl)c4)ncnc32)[C@H](O)[C@@H]1O)NC(=O)C(F)(F)F
EC50 (Zika virus): > 100 µM | CC50 [4]: > 100 µM | CC50 [1]: > 100 µM | EC50 (Coxsackievirus A21): 54.6 µM | EC50 (rhinovirus B14): > 100 µM | EC50 (Coxsackievirus B3): > 100 µM | EC50 (SARS-CoV-2): > 100 µM | EC50 (Enterovirus A71): 4.5 µM | EC50 (enterovirus D68): > 100 µM | selectivity ratio [2]: > 16.9 | CC50 [3]: > 100 µM | EC50 (rhinovirus A2): > 100 µM | CC50 [5]: > 100 µM

CSC[C@H]1O[C@@H](n2ccc3c(NCc4cccc(Cl)c4)ncnc32)[C@H](O)[C@@H]1O
EC50 (Zika virus): > 100 µM | CC50 [1]: > 100 µM | EC50 (SARS-CoV-2): > 100 µM | EC50 (Enterovirus A71): > 75 µM | CC50 [3]: > 100 µM

Cc1cccc(CNc2ncnc3c2ncn3[C@@H]2O[C@H](CO)[C@@H](O)[C@H]2O)c1
EC50 (Zika virus): > 100 µM | CC50 [4]: > 100 µM | CC50 [1]: > 100 µM | EC50 (Coxsackievirus A21): 36.4 µM | EC50 (rhinovirus B14): > 100 µM | EC50 (Coxsackievirus B3): > 100 µM | EC50 (SARS-CoV-2): > 100 µM | EC50 (Enterovirus A71): 0.094 µM | EC50 (enterovirus D68): 8.9 µM | selectivity ratio [2]: > 1060 | CC50 [3]: > 100 µM | EC50 (rhinovirus A2): > 100 µM | CC50 [5]: > 100 µM

CSC[C@H]1O[C@@H](n2cnc3c(NCc4cccc(C)c4)ncnc32)[C@H](O)[C@@H]1O
EC50 (Zika virus): > 100 µM | CC50 [4]: > 100 µM | CC50 [1]: > 75 µM | EC50 (Coxsackievirus A21): > 100 µM | EC50 (rhinovirus B14): > 100 µM | EC50 (Coxsackievirus B3): > 100 µM | EC50 (SARS-CoV-2): > 100 µM | EC50 (Enterovirus A71): 0.898 µM | EC50 (enterovirus D68): > 100 µM | selectivity ratio [2]: > 83.5 | CC50 [3]: > 100 µM | EC50 (rhinovirus A2): > 100 µM | CC50 [5]: > 50 µM

CSC[C@H]1O[C@@H](n2cnc3c(NC(C)c4cccc(Cl)c4)ncnc32)[C@H](O)[C@@H]1O (stereo partly drawn)
EC50 (Zika virus): > 100 µM | CC50 [1]: 44.3 µM | EC50 (SARS-CoV-2): > 100 µM | EC50 (Enterovirus A71): 4.21 µM | selectivity ratio [2]: 10.5 | CC50 [3]: 50.8 µM

OC[C@H]1O[C@@H](n2cnc3c(NCc4cccc(Cl)c4)ncnc32)[C@H](O)[C@@H]1O
EC50 (Zika virus): > 100 µM | CC50 [1]: 42.7 µM | EC50 (SARS-CoV-2): > 100 µM | EC50 (Enterovirus A71): 0.106 µM | selectivity ratio [2]: 403 | CC50 [3]: > 100 µM

— ChEMBL document CHEMBL5346868 (Eur J Med Chem, 2023)
